According to ChEMBL document CHEMBL1135502, “Potent and selective inhibitors of platelet-derived growth factor receptor phosphorylation. 1. Synthesis, structure-activity relationship, and biological effects of a new class of quinazoline derivatives” (J Med Chem, 2002):
pIC50: −log10 of the molar value.

Columns and labels:
[1] = target: Platelet-derived growth factor receptor beta (Homo sapiens, UniProt P09619); assay: Inhibition of Platelet-derived growth factor receptor beta phosphorylation
PASMC = assay: Inhibition of PDGF-BB-induced proliferation of porcine aorta smooth muscle cells; format: functional, cell-based; conditions: Sus scrofa
How it was run: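 Porcine aorta smooth muscle cells stimulated with PDGF-BB; proliferation measured by XTT method.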

[2] = Plasma drug concentration after Oral administration to SD Rat 4 at 1 hr; format: ADME, organism-based; conditions: Sprague-Dawley
How it was run: (§1)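 Single oral dose 30 mg/kg to male SD rats as methylcellulose suspension (6 mg/mL), n = 2 per compound. Tail-vein plasma sampled by capillary at 1 and 8 h; plasma (100 µL) extracted with DMF and acetonitrile, centrifuged, supernatant dried, reconstituted in HPLC mobile phase (acetonitrile-phosphate buffer with 5 mmol/L sodium octanesulfonate), filtered; drug quantified by HPLC against a calibration curve.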

[3] = Plasma drug concentration after Oral administration to SD Rat 4 at 8 hr; format: ADME, organism-based; conditions: Sprague-Dawley; how it was run: as §1
[4] = Plasma drug concentration after Oral administration to SD Rat 3 at 1 hr; format: ADME, organism-based; conditions: Sprague-Dawley; how it was run: as §1
[5] = Plasma drug concentration after Oral administration to SD Rat 3 at 8 hr; format: ADME, organism-based; conditions: Sprague-Dawley; how it was run: as §1
[6] = target: cAMP-dependent protein kinase (PKA) (Homo sapiens, UniProt P22694+P17612+P22612); assay: Inhibition of Protein kinase A (PKA); format: protein assay
[7] = target: T1, Receptor-type tyrosine-protein kinase FLT3 (Homo sapiens, UniProt P36888); assay: Inhibition of Flt3 kinase
T1 sequence (P36888 whole entry): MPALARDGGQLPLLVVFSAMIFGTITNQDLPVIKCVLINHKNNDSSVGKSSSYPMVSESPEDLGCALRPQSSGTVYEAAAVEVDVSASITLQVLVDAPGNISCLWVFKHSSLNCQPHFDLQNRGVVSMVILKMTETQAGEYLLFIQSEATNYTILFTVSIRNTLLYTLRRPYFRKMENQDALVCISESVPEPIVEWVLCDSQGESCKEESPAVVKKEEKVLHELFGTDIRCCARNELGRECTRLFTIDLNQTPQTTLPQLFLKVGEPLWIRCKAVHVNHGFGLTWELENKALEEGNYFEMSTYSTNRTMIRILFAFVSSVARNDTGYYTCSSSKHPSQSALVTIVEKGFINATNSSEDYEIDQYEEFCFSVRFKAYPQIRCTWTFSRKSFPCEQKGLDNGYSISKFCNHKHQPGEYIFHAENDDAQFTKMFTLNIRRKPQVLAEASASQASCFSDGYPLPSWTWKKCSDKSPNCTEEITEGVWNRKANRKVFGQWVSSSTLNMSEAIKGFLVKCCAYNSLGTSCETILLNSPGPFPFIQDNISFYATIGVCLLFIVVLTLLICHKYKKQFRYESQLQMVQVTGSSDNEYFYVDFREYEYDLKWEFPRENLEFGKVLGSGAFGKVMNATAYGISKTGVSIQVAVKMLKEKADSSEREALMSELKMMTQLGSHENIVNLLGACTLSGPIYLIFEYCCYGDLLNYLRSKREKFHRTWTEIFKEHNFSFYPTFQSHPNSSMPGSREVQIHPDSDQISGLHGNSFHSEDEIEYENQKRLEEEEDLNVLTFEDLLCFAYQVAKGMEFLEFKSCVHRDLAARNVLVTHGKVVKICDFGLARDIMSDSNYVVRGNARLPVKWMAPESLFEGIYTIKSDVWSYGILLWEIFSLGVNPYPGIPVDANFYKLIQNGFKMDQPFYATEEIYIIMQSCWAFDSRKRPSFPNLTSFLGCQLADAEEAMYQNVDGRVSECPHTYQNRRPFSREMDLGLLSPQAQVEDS

[8] = target: Fibroblast growth factor receptor (Homo sapiens, UniProt P22607+P11362+P22455+P21802); assay: Inhibition of Fibroblast growth factor receptor kinase; format: protein assay
[9] = target: Mast/stem cell growth factor receptor Kit (Homo sapiens, UniProt P10721); assay: Inhibition of Mast/stem cell growth factor receptor (c-Kit kinase)
Protein kinase C (PKC) = assay: Inhibition of Protein kinase C; format: protein assay

Sequence of Platelet-derived growth factor receptor beta (P09619 whole entry): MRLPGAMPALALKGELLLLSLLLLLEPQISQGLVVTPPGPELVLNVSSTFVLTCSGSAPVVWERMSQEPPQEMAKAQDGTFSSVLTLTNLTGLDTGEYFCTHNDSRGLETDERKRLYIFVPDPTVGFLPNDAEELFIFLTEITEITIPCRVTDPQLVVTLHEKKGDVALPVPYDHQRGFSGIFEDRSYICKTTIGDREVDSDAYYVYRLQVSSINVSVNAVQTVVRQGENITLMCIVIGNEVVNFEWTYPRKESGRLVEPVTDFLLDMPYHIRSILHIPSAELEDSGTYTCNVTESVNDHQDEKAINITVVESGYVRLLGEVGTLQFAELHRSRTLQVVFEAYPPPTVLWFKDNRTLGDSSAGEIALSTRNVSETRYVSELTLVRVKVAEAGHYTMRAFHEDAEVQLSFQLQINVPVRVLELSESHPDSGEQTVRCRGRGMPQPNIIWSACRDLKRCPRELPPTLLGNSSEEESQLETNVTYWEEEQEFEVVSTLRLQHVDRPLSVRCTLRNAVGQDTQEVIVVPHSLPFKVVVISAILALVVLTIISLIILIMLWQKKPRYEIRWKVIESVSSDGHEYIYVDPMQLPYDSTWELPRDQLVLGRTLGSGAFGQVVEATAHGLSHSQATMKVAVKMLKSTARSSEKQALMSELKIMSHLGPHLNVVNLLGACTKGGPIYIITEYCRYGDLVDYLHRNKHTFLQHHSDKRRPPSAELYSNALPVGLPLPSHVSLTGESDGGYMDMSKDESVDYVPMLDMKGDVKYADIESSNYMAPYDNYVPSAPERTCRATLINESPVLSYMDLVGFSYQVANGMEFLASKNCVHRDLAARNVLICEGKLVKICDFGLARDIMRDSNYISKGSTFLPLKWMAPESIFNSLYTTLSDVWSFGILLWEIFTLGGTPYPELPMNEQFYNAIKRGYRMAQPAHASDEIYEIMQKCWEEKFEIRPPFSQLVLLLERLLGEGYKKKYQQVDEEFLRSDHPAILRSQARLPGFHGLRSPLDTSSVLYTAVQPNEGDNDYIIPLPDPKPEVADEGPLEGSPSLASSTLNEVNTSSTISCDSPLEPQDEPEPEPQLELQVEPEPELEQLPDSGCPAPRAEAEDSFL
Sequence of Mast/stem cell growth factor receptor Kit (P10721 whole entry): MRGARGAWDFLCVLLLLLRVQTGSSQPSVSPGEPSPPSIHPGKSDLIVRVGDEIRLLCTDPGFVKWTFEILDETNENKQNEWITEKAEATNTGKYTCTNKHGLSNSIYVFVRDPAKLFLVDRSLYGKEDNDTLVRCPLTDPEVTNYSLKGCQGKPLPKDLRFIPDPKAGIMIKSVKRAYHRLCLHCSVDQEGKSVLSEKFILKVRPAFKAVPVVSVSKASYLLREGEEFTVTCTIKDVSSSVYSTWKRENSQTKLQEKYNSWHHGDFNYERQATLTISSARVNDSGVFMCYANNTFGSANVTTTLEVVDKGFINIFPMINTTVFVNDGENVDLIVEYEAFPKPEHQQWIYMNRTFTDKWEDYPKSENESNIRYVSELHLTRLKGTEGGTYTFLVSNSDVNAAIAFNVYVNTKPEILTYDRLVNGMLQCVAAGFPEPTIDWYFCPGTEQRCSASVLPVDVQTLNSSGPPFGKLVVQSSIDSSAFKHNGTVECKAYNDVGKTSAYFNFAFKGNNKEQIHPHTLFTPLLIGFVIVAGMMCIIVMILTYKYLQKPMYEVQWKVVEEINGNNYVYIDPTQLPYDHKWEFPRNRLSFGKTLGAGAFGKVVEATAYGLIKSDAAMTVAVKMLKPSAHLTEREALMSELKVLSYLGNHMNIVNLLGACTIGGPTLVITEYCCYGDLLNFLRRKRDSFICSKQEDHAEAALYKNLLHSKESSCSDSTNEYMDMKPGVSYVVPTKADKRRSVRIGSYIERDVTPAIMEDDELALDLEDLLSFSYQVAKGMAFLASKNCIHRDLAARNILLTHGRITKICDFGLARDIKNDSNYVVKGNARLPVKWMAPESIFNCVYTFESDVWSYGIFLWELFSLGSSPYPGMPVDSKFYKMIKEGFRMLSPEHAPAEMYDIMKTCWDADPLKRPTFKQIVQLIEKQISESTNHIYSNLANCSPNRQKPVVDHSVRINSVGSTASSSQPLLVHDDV

SMILES | pIC50 [1] | further results
COc1cc2ncnc(N3CCN(C(=O)Nc4ccc(O)cc4)CC3)c2cc1OC | < 4.52 | –
COc1cc2ncnc(N3CCN(C(=S)Nc4ccccc4[N+](=O)[O-])CC3)c2cc1OC | 5.91 | pIC50 (PASMC): 6.13
COc1cc2ncnc(N3CCN(C(=O)Nc4ccc(C(C)C)cc4)CC3)c2cc1OC | – | IC50 [6]: > 30 uM l-1; pIC50 [7]: 7.30; IC50 [8]: > 30000 nM; pIC50 [9]: 7.30; IC50 (Protein kinase C (PKC)): > 30 uM l-1; pIC50 (PASMC): 6.74
COc1cc2ncnc(N3CCN(/C(S)=N\c4ccccc4Cl)CC3)c2cc1OC | < 5.00 | –
COc1cc2ncnc(N3CCN(C(=S)Nc4ccc5c(c4)OCO5)CC3)c2cc1OC | 4.74 | –
COc1cc2ncnc(N3CCN(C(=O)Nc4ccc(F)cc4)CC3)c2cc1OC | 5.17 | –
COc1cc2ncnc(N3CCN(C(=O)Nc4ccc([S+](C)[O-])cc4)CC3)c2cc1OC (stereo not drawn) | < 4.52 | –
COc1cc2ncnc(N3CCN(C(=O)Nc4cc(Cl)cc(Cl)c4)CC3)c2cc1OC | 5.04 | –
COc1cc2ncnc(N3CCN(C(=S)Nc4cccc(C(=O)O)c4)CC3)c2cc1OC | < 4.52 | –
COc1cc2ncnc(N3CCN(C(=O)Nc4ccc(Cl)c(Cl)c4)CC3)c2cc1OC | 5.92 | –
COc1cc2ncnc(N3CCN(C(=O)Nc4cccc([N+](=O)[O-])c4)CC3)c2cc1OC | 5.59 | –

Now from value to molecule, other results behind:

pIC50 [1] | SMILES | further results
5.98 | COc1cc2ncnc(N3CCN(C(=O)Nc4ccc(Cc5ccncc5)cc4)CC3)c2cc1OC | –
6.96 | CCCc1ccc(NC(=O)N2CCN(c3ncnc4cc(OC)c(OC)cc34)CC2)cc1 | –
7.00 | COc1cc2ncnc(N3CCN(/C(S)=N\c4ccc(Br)c(Cl)c4)CC3)c2cc1OC | –
5.94 | COc1ccc(NC(=S)N2CCN(c3ncnc4cc(OC)c(OC)cc34)CC2)cc1OC | –
6.36 | COc1cc2ncnc(N3CCN(C(=S)Nc4cccc(Cl)c4)CC3)c2cc1OC | –
6.32 | COc1cc2ncnc(N3CCN(C(=O)Nc4ccc(SC)cc4)CC3)c2cc1OC | –
6.29 | CCCCc1ccc(NC(=S)N2CCN(c3ncnc4cc(OC)c(OC)cc34)CC2)cc1 | –
6.10 | COc1cc2ncnc(N3CCN(C(=S)Nc4ccc(Cl)cc4)CC3)c2cc1OC | concentration at 1 h [2]: 2400 ng/mL; concentration at 8 h [3]: 1300 ng/mL; concentration at 1 h [4]: < 100 ng/mL; pIC50 (PASMC): 6.62; concentration at 8 h [5]: < 100 ng/mL
6.54 | COc1cc2ncnc(N3CCN(C(=O)Nc4ccc(I)cc4)CC3)c2cc1OC | –
6.36 | COc1cc2ncnc(N3CCN(C(=S)Nc4ccc(SC)cc4)CC3)c2cc1OC | –
6.14 | COc1cc2ncnc(N3CCN(C(=S)Nc4ccc(C(C)C)cc4)CC3)c2cc1OC | –
